Screening results: PubChem, The Scripps Research Institute Molecular Screening Center
CHRM4 agonist = agonists of human muscarinic M4 receptor (CHRM4). CHO-K1 hM4/Gqi5, Fluo-8 calcium fluorescence; vehicle 0%, full acetylcholine response 100%. activation, % at 3 µM. 360,000 tested, 0.14% active. P08173;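 active = activation above the run mean over all test wells plus 3 SD, cut at about 32% in these data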;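 also: peak over basal fluorescence ratio per well then scaled between controls; 0% = DMSO wells and 100% = acetylcholine at EC100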
Target sequence (P08173 whole entry, looked up): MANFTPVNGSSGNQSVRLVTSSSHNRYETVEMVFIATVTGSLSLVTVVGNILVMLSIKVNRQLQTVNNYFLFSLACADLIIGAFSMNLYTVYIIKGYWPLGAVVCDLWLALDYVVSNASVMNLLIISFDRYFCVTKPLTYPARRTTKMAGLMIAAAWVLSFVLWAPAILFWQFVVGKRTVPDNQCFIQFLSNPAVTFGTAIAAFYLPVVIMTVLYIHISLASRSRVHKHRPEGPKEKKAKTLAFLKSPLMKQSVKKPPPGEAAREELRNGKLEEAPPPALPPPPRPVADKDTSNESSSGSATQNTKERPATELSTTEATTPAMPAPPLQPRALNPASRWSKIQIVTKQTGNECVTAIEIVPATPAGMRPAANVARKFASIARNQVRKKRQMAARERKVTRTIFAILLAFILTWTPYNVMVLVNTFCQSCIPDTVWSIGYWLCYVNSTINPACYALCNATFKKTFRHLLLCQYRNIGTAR
M5 antag = CHRM5 antagonism in calcium assay. CHO-hM5 cells, Fluo-8 calcium fluorescence, ACh EC80. P08912. inhibition, % at 3 µM. 360,000 tested, 0.59% active;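 active = inhibition above a per-plate cutoff, the mean of that plate's test compounds plus 3 SD, cut at about 27% in these data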;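 also: 0% = acetylcholine EC80 with DMSO and 100% = DMSO without agonist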
CHRM4 PAM = CHRM4 positive allosteric modulation | CHO-K1 hM4/Gqi5, Fluo-8 calcium fluorescence, ACh EC20; 0% = ACh EC20, 100% = maximal ACh | activation, % at 3 µM | 360,000 tested, 0.4% active | AID 624126;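 active = activation above its plate's cutoff, the mean activation of sample wells plus 3 SD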
M4 antag = blocks acetylcholine activation of human M4 receptor. CHO-hM4 cells, ACh EC80, Fluo-8 calcium fluorescence. 360,000 tested, 0.73% active. P08173. inhibition, % at 3 µM;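 active = inhibition above its plate's cutoff, the mean inhibition of sample wells plus 3 SD, cut at about 27% in these data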;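 also: 0% = acetylcholine EC80 with DMSO and 100% = DMSO without agonist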
CHRM5 agonist = agonists of human muscarinic M5 receptor (CHRM5). CHO-K1 hM5 cells, Fluo-8 calcium fluorescence; 0% DMSO wells, 100% maximal acetylcholine response. activation, % at 3 µM. 360,000 tested, 0.19% active. P08912;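 active = activation above the run's mean over test compounds plus 3 SD, cut at about 23% in these data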;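 also: signal is peak over basal fluorescence ratio across the kinetic read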
CHRM5 PAM = CHRM5 positive allosteric modulation. activation, % at 3 µM. CHO-K1 hM5, Fluo-8 calcium, ACh EC20 PAM; 0% = ACh EC20, 100% = ACh EC100. 360,000 tested, 0.3% active;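 active = activation above the run cutoff, the mean activation of all test compounds plus 3 SD, cut at about 18% in these data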
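System: CHO-K1 cell line with stable human muscarinic M5 receptor expression | Also added: EC20 acetylcholine as agonist stimulus | Compound: One concentration, 3 µM final (nominal) | Timing: Fluo-8 loading 80 min at 37 °C plus 30 min room temperature | Measured by: Fluo-8 calcium dye fluorescence, kinetic read | Read-out basis: % activation, ACh-normalized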
An asterisk follows results filed as active. This is a sample that favours compounds with a hit; in the whole collection about 1.8% have one here.

SMILES	CHRM4 agonist	M5 antag	CHRM4 PAM	M4 antag	CHRM5 agonist	CHRM5 PAM
COc1ccc(C2=NNC(=O)CC2)cc1	1	-10	0	-5	3	24*
CC(=O)NNC(=O)C(O)(c1ccccc1)c1ccccc1	0	-6	-2	4	-1	1
O=C(CCC(=O)Nc1cccnc1)Nc1cccnc1	9	2	-19	8	2	-7
O=C(NCc1cccc(F)c1)c1cccc2c1C(=O)c1ccc(N3CCC(Cc4ccccc4)CC3)cc1S2(=O)=O	12	28*	-2	2	14	-6
CCCCCCn1cc(CN2CC(N3CCCC3)CS2(=O)=O)nn1 (centres undefined)	0	0	8	2	0	1
COc1ccc(-c2csc(NC(C)=O)n2)cc1OC	1	3	2	-1	-2	-2
O=C(Nc1ccccc1O)c1ccc2c(c1)C(=O)N(c1ccccc1)C2=O	0	6	4	3	2	0
CC(=NNC(=S)N1CCN(c2ccccn2)CC1)c1nccs1	4	29*	-5	43*	-7	-21
OC[C@H]1O[C@@H](n2cnc3c(NCc4ccco4)ncnc32)[C@H](O)[C@@H]1O	0	6	-4	6	45*	-17
Clc1ccc(OCc2nnc(SCCN3CCCCC3)n2Cc2ccco2)cc1	1	12	-27	58*	-7	-17
COc1cc(NC(=S)NCc2cccnc2)cc(OC)c1	1	-5	-6	0	-1	-1
Fc1ccc(-n2c(CN3CCCCC3)n[nH]c2=S)cc1	1	1	10	-5	2	21*
COc1ccc(NC(=O)Nc2ccc3c(c2)OCO3)c(C)c1	2	1	9	1	-2	-3
CCOC(=O)c1ccc(NC(=O)c2ccc(C)c(S(=O)(=O)N3CCOCC3)c2)cc1	18	29*	-11	39*	4	-16
CCCOC1CCCN(C(=O)c2cc(Cl)c(Cl)cc2C(=O)O)C1 (centres undefined)	3	5	-6	9	25*	-11
CC(C)Oc1cccc(-c2cc(C(=O)N3CCN(c4ncccn4)CC3)c3ccccc3n2)c1	15	18	-22	34*	10	-22
CC1=NNC(=O)/C1=C\c1cn(-c2ccccc2)nc1-c1cccs1	14	10	-19	60*	24*	10
Cc1ccc(C(=O)COC(=O)CNC(=O)c2ccccc2)s1	1	-1	22*	-6	6	7
CSc1ccccc1OCc1cc(C(=O)NCCC2=CCCCC2)no1	0	13	-6	0	-3	-3
CC(C)CNC(=O)c1cccc2c(-c3cccc(C(N)=O)c3)coc12	5	6	4	-3	6	-1
CCOc1ccc(N2CC(C(=O)N3CCN(c4ccccn4)CC3)CC2=O)cc1 (centres undefined)	2	8	5	-2	2	-1
Cc1ccc(NN2C(=O)C=C(c3ccc(Cl)cc3)C2=O)cc1	9	23	-14	70*	10	-3
COC(=O)CSc1nc2ccc(NC(=O)CSc3nnnn3Cc3ccccc3)cc2s1	9	13	-8	27*	-4	-36
CC(C(=O)NC(=O)NC1CCCCC1)N1CCN(C(c2ccccc2)c2ccccc2)CC1 (centres undefined)	-1	8	-27	37*	-4	-8
Cc1cccc(N2CC(O)(c3cccs3)[N+]3=C2CCCC3)c1C (centres undefined)	16	17	-24	30*	-16	-17
SMILES	CHRM4 agonist	M5 antag	CHRM4 PAM	M4 antag	CHRM5 agonist	CHRM5 PAM
COc1ccc(CN(C)C(=O)/C=C/c2ccc(S(=O)(=O)N3CCCCCC3)cc2)cc1	14	7	-2	-8	-8	-29
CCCc1c(C(=O)N/N=C/C(C)=C/c2ccco2)nnn1-c1nonc1N	2	3	8	-7	-2	2
CC(C)C(=O)Nc1ccc(N2CCCC2)cc1	0	1	-13	30*	-2	1
O=S(=O)(Nc1nc2c(s1)CCCC2)c1ccc(F)cc1	1	9	-1	-3	-7	-3
NS(=O)(=O)c1ccc(CCNc2ccn3nc(-c4cccc(C(F)(F)F)c4)cc3n2)cc1	9	20	-10	9	2	-6
CC(C)Cn1c(N)c(C(=O)COC(=O)Cc2cccs2)c(=O)n(C)c1=O	14	32*	-6	19	6	-10
O=C1NCCN1CCNc1nc(NCc2ccccc2)nc2ccsc12	46*	22	-15	52*	20	-19
CCOC(=O)c1cnc2ccc(Br)cc2c1NCCO	1	-2	20*	-12	3	0
Cc1nn(CC(=O)NCCCN2CC(C)CC(C)C2)c(=O)c2cccn12 (centres undefined)	0	17	3	1	-6	-3
COC(=O)C1=CN(c2ccc(F)cc2)C=C(C(=O)OC)C1c1ccc([N+](=O)[O-])cc1	0	17	-2	-4	-4	-7
Cc1cccc2c1N(CCCOc1ccccc1)C(=O)C2=O	6	2	2	2	27*	-1
OCC1OC(n2cnc3c(NCc4ccco4)ncnc32)C(O)C1O (centres undefined)	0	4	-1	-4	0	2
O=C(Cc1ccc(-c2ccccc2)cc1)NCCN1CCOCC1	4	4	19*	0	-5	8
O=C(COc1ccc([N+](=O)[O-])cc1)NNC(=O)Nc1cccc(F)c1	1	29*	-6	7	0	-11
COc1ccc(C(=O)N2CCCC(CNC(=O)c3ccccc3Cl)C2)o1 (centres undefined)	1	-12	3	2	-1	4
CCN1CCN(Cc2cccc(Oc3ccc(Cl)cc3)c2)CC1	5	19	-30	18	-6	-14
Cc1ccc(S(=O)(=O)N2CCC(c3nnc(SCCN4CCCC4)n3C)CC2)cc1	0	8	-11	11	-7	-5
